Results as given in ChEMBL document CHEMBL1629599, “A small-molecule screen identifies the antipsychotic drug pimozide as an inhibitor of Listeria monocytogenes infection” (2009).
Activity calls are given as the source filed them. The rule behind the calls is not given here.

How the values were obtained:
[1] = system: Listeria monocytogenes; assay: Antimicrobial activity against Listeria monocytogenes 10403S infected in L2 cells assessed as decrease in plaque size at 18.1 uM after 1 hr; format: functional; details: L2, 1 h
Summary of the method: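 Wild-type L. monocytogenes grown 14–16 h, PBS-washed, infects L2 fibroblast monolayers (2 × 10^6 cells/well, seeded 24 h before) at MOI 1:5 after 2 h compound or DMSO pretreatment. At 1 h, wash and add agarose overlay with 30 µg/ml gentamicin plus 18.1 µM compound. Neutral red overlay added at 72 h. Plates scanned at 96 h; diameters of 10 plaques per well expressed as percent of DMSO; three independent experiments.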

[2] = system: Listeria monocytogenes; assay: Inhibition of internalization of Listeria monocytogenes 10403S into murine J774 cells pretreated at 18.1 uM for 2 hrs; format: functional
Summary of the method: (§1)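 J774 or RAW 264.7 cells (4 × 10^5/well) are pretreated 2 h with 18.1 µM compound or DMSO, then infected with washed wild-type 10403S at MOI 10:1 with compound. At 30 min, medium with 50 µg/ml gentamicin plus compound is added. At 90 min, cells are lysed in 0.1% Triton X-100 and intracellular CFU plated on LB agar. Triplicates.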

[3] = system: Listeria monocytogenes; assay: Inhibition of internalization of Listeria monocytogenes DH-L1252 into murine bone marrow macrophages assessed as reduction in vacuolar escape of bacteria using phalloidin staining; format: functional
Summary of the method: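 Bone marrow macrophages on coverslips are treated 2 h with 18.1 µM compound or DMSO, then infected 30 min at MOI 10:1 with GFP 10403S grown to OD600 ~0.5 at 37°C. Gentamicin (50 µg/ml) plus compound is added. At 90 min, cells are fixed and stained with Texas Red-phalloidin and Hoechst. At least 100 bacteria per coverslip are scored as percent F-actin-associated.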

[4] = system: Listeria monocytogenes; assay: Antimicrobial activity against Listeria monocytogenes DH-L1252 infected in murine bone marrow macrophages assessed as decrease in growth rate at 18.1 uM after 6 hrs; format: functional, organism-based
[5] = system: Listeria monocytogenes; assay: Antimicrobial activity against Listeria monocytogenes 10403S infected in L2 cells assessed as decrease in number of plaque formation at 18.1 uM after 1 hr; format: functional, cell-based
[6] = system: Listeria monocytogenes; assay: Inhibition of internalization of Listeria monocytogenes 10403S into murine bone marrow macrophages pretreated at 2.5 to 20 uM for 2 hrs; format: functional
Summary of the method: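 Bone marrow macrophages are pretreated 2 h with twofold compound dilutions, then infected with wild-type 10403S at MOI 10:1. Extracellular bacteria are killed with 50 µg/ml gentamicin at 30 min. At 90 min, cells are lysed and intracellular CFU enumerated. Three experiments in triplicate, fitted by linear regression.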

[7] = system: Listeria monocytogenes; assay: Inhibition of internalization of Listeria monocytogenes 10403S into murine Raw 264.7 cells pretreated at 18.1 uM for 2 hrs; format: functional; details: RAW264.7; summary of the method: as §1
[8] = system: Listeria monocytogenes; assay: Antimicrobial activity against Listeria monocytogenes DH-L1252 infected in murine bone marrow macrophages assessed as log reduction in intracellular bacterial count upto 10 hrs; format: functional
Summary of the method: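 BALB/c bone-marrow macrophages were seeded at 4 × 10^5/well 24 h ahead and pretreated 2 h with 18.1 µM drug or DMSO. They were infected at MOI 1:2 in antibiotic-free medium with washed Listeria grown 14–16 h in BHI at 30°C without shaking, with drug present throughout. At 1 h, 5 µg/ml gentamicin was added. At each time point cells were lysed in 0.1% Triton X-100 and CFU counted on LB agar, in triplicate.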

[9] = system: Listeria monocytogenes; assay: Antimicrobial activity against Listeria monocytogenes DH-L1252 infected in murine bone marrow macrophages assessed as decrease in GFP reporter gene expression at 18.1 uM after 15 hrs; format: functional, organism-based
Summary of the method: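 Primary BALB/c bone marrow macrophages (differentiated 6 days with L929 supernatant) are treated with 18.1 µM compound or DMSO, then infected with GFP-expressing 10403S (DH-L1252) at MOI 1:2. Extracellular bacteria are killed with 5 µg/ml gentamicin after 1 h. At 15 h post-infection, cells are fixed with paraformaldehyde and Hoechst-stained, and GFP is imaged by automated microscopy. Three independent infections in duplicate.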

[10] = system: Escherichia coli; assay: Inhibition of internalization of Escherichia coli K-12 into murine murine bone marrow macrophages pretreated at 18.1 uM for 2 hrs; format: functional
Summary of the method: (§2)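 Gentamicin protection assay: bone marrow macrophages (4 × 10^5/well) pretreated 2 h with 18.1 µM compound or DMSO, then infected with B. subtilis 3610 (MOI 1.5:1), Salmonella Typhimurium IR715 (MOI 20:1) or E. coli K12 MM294 (MOI 20:1), all grown in LB at 37°C. After 30 min, 50 µg/ml gentamicin plus compound added; lysed at 90 min; CFU on LB agar; triplicates.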

[11] = system: Listeria monocytogenes; assay: Inhibition of Listeria monocytogenes 10403S entry into murine bone marrow macrophages at 18.1 uM after 30 mins in calcium-free medium; format: functional; details: 0.5 h
Summary of the method: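 Bone marrow macrophages are preincubated 30 min in calcium-free buffer (NaCl, KCl, MgCl2, 0.1 mM EGTA, glucose, HEPES, pH 7.35) with 18.1 µM compound or DMSO. They are then infected with wild-type 10403S for 15 min. Calcium-free medium with 50 µg/ml gentamicin plus compound is added. At 45 min, cells are lysed and intracellular CFU plated on LB agar. Triplicates.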

[12] = system: Listeria monocytogenes; assay: Antimicrobial activity against Listeria monocytogenes DH-L1252 infected in murine bone marrow macrophages assessed as intracellular bacterial replication upto 10 hrs; format: functional, organism-based
Summary of the method: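 BALB/c bone marrow macrophages (4 × 10^5/well) are pretreated 2 h with 18.1 µM compound or DMSO, then infected with washed wild-type 10403S at MOI 1:2 in the presence of compound. At 1 h, medium with 5 µg/ml gentamicin plus compound is added. At set times, cells are lysed in 0.1% Triton X-100 and lysates plated on LB agar for CFU. Triplicates.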

[13] = system: Bacillus subtilis; assay: Inhibition of internalization of Bacillus subtilis into murine murine bone marrow macrophages pretreated at 18.1 uM for 2 hrs; format: functional; summary of the method: as §2
[14] = system: Listeria monocytogenes; assay: Antimicrobial activity against Listeria monocytogenes 10403S infected in L2 cells assessed as intracellular bacterial replication; format: functional, cell-based
Summary of the method: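 L2 fibroblasts (2 × 10^5/well, seeded 24 h before) are pretreated 2 h with 18.1 µM compound or DMSO. They are then infected with washed wild-type 10403S grown 14–16 h at 30°C in BHI, in antibiotic-free medium with compound. At 1 h, medium with 50 µg/ml gentamicin plus compound is added. At set times, cells are lysed in 0.1% Triton X-100 and lysates plated on LB agar for CFU. Triplicates.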

[15] = system: Salmonella typhimurium; assay: Inhibition of internalization of Salmonella enterica serovar Typhimurium into murine murine bone marrow macrophages pretreated at 18.1 uM for 2 hrs; format: functional, Salmonella enterica subsp. enterica serovar Typhimurium; summary of the method: as §2

O=c1[nH]c2ccccc2n1C1CCN(CCCC(c2ccc(F)cc2)c2ccc(F)cc2)CC1 [PIMOZIDE]
inhibition at 18.1 µM [1]: 47.1%
inhibition at 18.1 µM [2]: 75%
inhibition (INH) [3]: 26.3%
Activity [4]: inactive
inhibition [5]: Active
inhibition [6]: Dose-dependent effect
inhibition at 18.1 µM [7]: 95%
FC [8]: 1
Activity [9]: Active
inhibition at 18.1 µM [10]: 60%
inhibition at 18.1 µM [11]: 95%
Activity [12]: inactive
inhibition at 18.1 µM [13]: 73%
Activity [14]: inactive
inhibition at 18.1 µM [15]: 64%
